This is a sample that favours compounds with a hit; in the whole collection about 4.1% have one here.
KCNK3 block: human KCNK3 channel inhibition, primary screen. 340,000 compounds, 0.84% hits. O14649. CHO-KCNK3 thallium flux, FluxOR fluorescence; active compounds read low. B-score at 10 µM;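 active = B-score under library mean minus 4 SD, starting fluorescence ratio at most library mean plus 5 SD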;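 also: more negative B-score means stronger inhibition of thallium flux through KCNK3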
hERG protect: hERG (human) protection from proarrhythmic block. 310,000 compounds, 0.51% hits. activation (rescue from dofetilide block), less the hit threshold, % at 10 µM. Q12809. CHO-hERG, FluxOR thallium flux, dofetilide IC70 present;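 active = activation above the mean of controls blocked by dofetilide plus 5 SD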;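 also: thallium influx through hERG after potassium depolarization seen as dye fluorescence rise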
KCNK9 inh: inhibitors of human KCNK9 two-pore domain potassium channel; B-score at 10 µM; 310,000 compounds, 1.2% hits; Q9NPC2; HEK293 KCNK9, FluxOR thallium flux fluorescence; active compounds read low;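 active = ratio B-score over 3 SD below the library mean, with starting fluorescence within 5 SD of its mean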;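 also: negative B-score means less thallium flux so channel inhibition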
KCNQ1 block: human KCNQ1 channel inhibition; P51787; CHO-K1 KCNQ1, FluxOR thallium flux fluorescence; active compounds read high; B-score at 10 µM; 310,000 compounds, 1.3% hits; AID 2642;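 active = compounds whose thallium flux B-score, printed positive for inhibition, exceeds three library SD while starting fluorescence stays within three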;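 also: channel opened by potassium depolarization with thallium stimulus after 20 min compound exposure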
Target sequence (P51787 whole entry, looked up): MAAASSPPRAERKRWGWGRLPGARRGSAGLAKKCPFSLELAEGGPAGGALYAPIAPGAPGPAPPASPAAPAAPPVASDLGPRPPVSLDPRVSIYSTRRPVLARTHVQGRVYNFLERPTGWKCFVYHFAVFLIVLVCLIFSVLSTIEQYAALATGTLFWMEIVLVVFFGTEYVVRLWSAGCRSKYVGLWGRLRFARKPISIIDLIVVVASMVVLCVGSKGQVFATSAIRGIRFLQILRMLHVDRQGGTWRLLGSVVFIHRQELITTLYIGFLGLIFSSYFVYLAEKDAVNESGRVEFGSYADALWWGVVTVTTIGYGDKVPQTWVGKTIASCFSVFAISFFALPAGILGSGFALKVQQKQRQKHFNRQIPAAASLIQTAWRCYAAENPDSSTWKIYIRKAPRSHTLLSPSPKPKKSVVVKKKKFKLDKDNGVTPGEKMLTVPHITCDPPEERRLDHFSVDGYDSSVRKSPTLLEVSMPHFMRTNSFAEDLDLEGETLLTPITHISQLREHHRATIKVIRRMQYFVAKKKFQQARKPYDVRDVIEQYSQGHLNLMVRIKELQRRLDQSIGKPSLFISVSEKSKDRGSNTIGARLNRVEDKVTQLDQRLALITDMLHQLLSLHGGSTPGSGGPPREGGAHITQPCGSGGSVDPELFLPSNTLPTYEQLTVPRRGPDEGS
KCC2 mod: modulates chloride dependent transport by human KCC2; Q9H2X9; KCC2 cells, thallium flux FluoZin-2 fluorescence; B-score of Tl+ flux slope (higher = more flux/activation; lower = inhibition) at 10 µM; 190,000 compounds, 2.2% hits; AID 1456;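 active = thallium flux slope and its plate-corrected score both differing from the plate sample mean at a set confidence after two filtering rounds, in either direction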;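 also: slope of fluorescence scaled to starting intensity during 10 to 20 s after thallium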
KCNQ1 act: potentiates or activates the human KCNQ1 potassium channel; P51787; CHO-K1 KCNQ1, thallium flux FluxOR fluorescence; active compounds read high; B-score at 10 µM; 310,000 compounds, 0.35% hits; AID 2648;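 active = fluorescence ratio B-score, a plate-corrected score, at least three library SD, with initial intensity B-score within 5 SD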
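assay system = CHO-K1 cells stably expressing KCNQ1 | medium = assay buffer, equal DMSO in all wells | timing = 37 °C overnight plating, 90-min dark dye load, 20-min compound pretreatment | measured by = kinetic FluxOR thallium fluorescence, 10-s 1-Hz baseline, 110-s post-stimulus read | measure = fluorescence change relative to baseline, converted to B score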
KCNK3 confirm: confirmation of human KCNK3 two-pore domain potassium channel inhibitors. shares compounds with KCNK3 block. CHO-KCNK3 thallium flux, FluxOR fluorescence; 0% buffer, 100% carvedilol maximal block. ratio percent of control, % at 10 µM. 2,400 compounds, 99% hits. AID 651638;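 active = ratio percent of control, averaged over triplicates, above buffer control mean plus 5 SD, cut at about 64% in these data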;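 also: ratio is the fluorescence rise from min to max over baseline after thallium stimulus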
KCNK3 noninduced: KCNK3 inhibitor counter-screen hit in non-induced cells. shares compounds with KCNK3 block. non-induced KCNK3 parental cells, FluxOR thallium flux; active compounds read low. thallium flux ratio (lower = more inhibition) at 10 µM. 2,400 compounds, 40% hits;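 active = thallium flux ratio, averaged over three wells, more than 5 SD below the buffer control mean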;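 also: host cells are CHO cells without KCNK3 induction; ratio is peak minus trough fluorescence over baseline then normalized to buffer controls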
Starred values were filed as active, the others as inactive.

What do the screens show for `O=C(Nc1ccccc1N1CCOCC1)c1cc2c(s1)CCCCC2`?
KCNK3 block: -10.4*; hERG protect: -5.4; KCNK9 inh: inactive; KCNQ1 block: inactive; KCC2 mod: -0.299; KCNQ1 act: inactive; KCNK3 confirm: 118.3*; KCNK3 noninduced: inactive

What do the screens show for `CCN(Cc1ccccc1)C(=O)CCS(=O)(=O)c1ccc2c(c1)n(C)c(=O)c(=O)n2C`?
KCNK3 block: inactive; hERG protect: -7.7; KCNK9 inh: inactive; KCNQ1 block: inactive; KCNQ1 act: inactive

Results for COc1ccc2nc(SCC(=O)NCc3ccc(S(N)(=O)=O)cc3)[nH]c2c1 ?
KCNK3 block: inactive; hERG protect: -7.7; KCNK9 inh: inactive; KCNQ1 block: inactive; KCNQ1 act: inactive

Results for Cc1cccc(NC(=S)NCC(c2ccccc2)N(C)C)c1 (stereo not drawn) ?
KCNK3 block: inactive; hERG protect: -17.4; KCNK9 inh: inactive; KCNQ1 block: inactive; KCC2 mod: -0.536; KCNQ1 act: inactive

How did O=[N+]([O-])c1ccc(CN2CCC(Cc3ccccc3)CC2)cc1 do in these assays?
KCNK3 block: inactive; hERG protect: -8.5; KCNK9 inh: inactive; KCNQ1 block: inactive; KCNQ1 act: inactive

How did Cc1nnc(SCC(=O)Nc2nsc(-c3ccc(C(C)(C)C)cc3)n2)s1 do in these assays?
KCNK3 block: -9.88*; hERG protect: -14.1; KCNK9 inh: inactive; KCNQ1 block: inactive; KCC2 mod: -2.37; KCNQ1 act: inactive; KCNK3 confirm: 101.7*; KCNK3 noninduced: inactive

How did O=C(Nc1nccs1)c1cccc(NC(=O)C(F)(F)F)c1 do in these assays?
KCNK3 block: inactive; hERG protect: -12.3; KCNK9 inh: inactive; KCNQ1 block: inactive; KCC2 mod: -0.609; KCNQ1 act: inactive

What do the screens show for `CCCN1C(=O)/C(=C/c2ccc(C)s2)SC1=Nc1ccc(OC)cc1`?
KCNK3 block: -8.96*; hERG protect: -12.4; KCNK9 inh: inactive; KCNQ1 block: inactive; KCC2 mod: -0.323; KCNQ1 act: inactive; KCNK3 confirm: 114.3*; KCNK3 noninduced: inactive

What do the screens show for `CCn1c(=NC(=O)c2cccc(N3C(=O)CCC3=O)c2)sc2c(C)ccc(OC)c21`?
KCNK3 block: -9.4*; hERG protect: -13.4; KCNK9 inh: inactive; KCNQ1 block: inactive; KCC2 mod: -0.77; KCNQ1 act: inactive; KCNK3 confirm: 106.3*; KCNK3 noninduced: inactive

Results for CCC(C(=O)Nc1ccccc1F)n1nc(C)c2c(C)n(-c3ccccc3)nc2c1=O (stereo not drawn) ?
KCNK3 block: -11.6*; hERG protect: -9.3; KCNK9 inh: inactive; KCNQ1 block: inactive; KCNQ1 act: inactive; KCNK3 confirm: 89.0*; KCNK3 noninduced: inactive

What do the screens show for `Oc1ccccc1Nc1nc(NCc2ccccc2)c2ccccc2n1`?
KCNK3 block: -12.2*; hERG protect: -15.1; KCNK9 inh: inactive; KCNQ1 block: inactive; KCC2 mod: -0.154; KCNQ1 act: inactive; KCNK3 confirm: 137.0*; KCNK3 noninduced: inactive

Results for Cc1ccccc1-n1nnnc1SCc1csc(-c2ccccc2)n1 ?
KCNK3 block: -10.9*; hERG protect: -13.3; KCNK9 inh: inactive; KCNQ1 block: inactive; KCC2 mod: -1.71; KCNQ1 act: inactive; KCNK3 confirm: 105.3*; KCNK3 noninduced: inactive

Results for CC1CCN(C(=O)c2ccc(-c3ccccc3Cl)o2)CC1 ?
KCNK3 block: -9.18*; hERG protect: -19.8; KCNK9 inh: inactive; KCNQ1 block: inactive; KCNQ1 act: inactive; KCNK3 confirm: 122.7*; KCNK3 noninduced: 0.14*

What do the screens show for `CSCCC(NC(=O)COc1ccccc1)C(=O)NCCOc1ccc(C)cc1` (stereo not drawn)?
KCNK3 block: inactive; hERG protect: -4.3; KCNK9 inh: inactive; KCNQ1 block: inactive; KCNQ1 act: inactive

How did Cc1cccc2sc(N(CCCN(C)C)C(=O)c3sc4ccccc4c3Cl)nc12 do in these assays?
KCNK3 block: inactive; KCC2 mod: 0.115

Results for CN1CCN(C2Cc3cc(Cl)ccc3Sc3cc(F)ccc32)CC1 (stereo not drawn) ?
KCNK3 block: -10.3*; hERG protect: -12.9; KCNK9 inh: inactive; KCNQ1 block: inactive; KCNQ1 act: inactive; KCNK3 confirm: 144.0*; KCNK3 noninduced: inactive

How did O=S(=O)(c1ccc(Br)cc1F)N1CCCCC1CCO (stereo not drawn) do in these assays?
KCNK3 block: inactive

What do the screens show for `OCCN1CCN(c2ncnc3scc(-c4ccc(F)cc4)c23)CC1`?
KCNK3 block: inactive; hERG protect: -6.1; KCNK9 inh: inactive; KCNQ1 block: inactive; KCNQ1 act: inactive

Results for CC1(C)CC(NC(=O)c2ccc(Cl)c(S(=O)(=O)N(Cc3ccccc3)c3ccccc3)c2)CC(C)(C)N1 ?
KCNK3 block: inactive; hERG protect: -33.3; KCNK9 inh: inactive; KCNQ1 block: inactive; KCNQ1 act: inactive

How did O=[N+]([O-])c1ccc(CN2CCN(c3ccc([N+](=O)[O-])cc3)CC2)cc1 do in these assays?
KCNK3 block: inactive; hERG protect: -5.6; KCNK9 inh: inactive; KCNQ1 block: inactive; KCNQ1 act: inactive

Results for O=C(O)C1(Nc2ccc(Br)cc2)CCCC1 ?
KCNK3 block: inactive

What do the screens show for `C/C(=N\Nc1ccc([N+](=O)[O-])cc1[N+](=O)[O-])C(C)C(C)C` (stereo not drawn)?
KCNK3 block: -9.24*; hERG protect: -7.6; KCNK9 inh: inactive; KCNQ1 block: 8*; KCNQ1 act: inactive; KCNK3 confirm: 93.0*; KCNK3 noninduced: 0.142*

How did CC(OC(=O)C1CCC1)C(=O)Nc1cc(Cl)cc(Cl)c1 (stereo not drawn) do in these assays?
KCNK3 block: -9.01*; hERG protect: -11.5; KCNK9 inh: inactive; KCNQ1 block: inactive; KCNQ1 act: inactive; KCNK3 confirm: 96.0*; KCNK3 noninduced: inactive

Assay outcomes: PubChem, several laboratories
